Test results: ChEMBL document CHEMBL1153433, “Design and synthesis of 2-amino-4-methylpyridine analogues as inhibitors for inducible nitric oxide synthase and in vivo evaluation of [18F]6-(2-fluoropropyl)-4-methyl-pyridin-2-amine as a potential PET tracer for inducible nitric oxide synthase” (J Med Chem, 2009); call rule not given here

How the values were obtained:
[1] = Metabolic stability in Sprague-Dawley rat plasma assessed as parent compound remaining at 400 uCi, iv after 5 mins by HPLC; type: ADME, organism-based; conditions: read-out: Stability
In short: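 Anesthetized male Sprague-Dawley rat given 400 μCi [18F]tracer in 10% ethanol/saline i.v. via tail vein. Blood drawn by cardiac puncture at 5 and 30 min. Plasma separated by centrifugation, treated with 3 equivalents of acetonitrile and centrifuged; supernatant filtered and analysed by HPLC. Samples kept on ice.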

[2] = test system: Blood; test: Biodistribution in LPS treated C57BL/6N mouse blood at 50 uCi/110 uL, iv administered 6 hrs […] LPS challenge measured after 1 hr post drug dose; type: ADME, organism-based; conditions: in vivo
In short: (§1)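 Male C57BL/6N mice aged 6-8 weeks received E. coli O127:B8 LPS in PBS, 10 mg/kg i.v., 6 h before tracer. Tracer ~50 μCi in 10% ethanol/saline, i.v. tail vein. Sacrifice was at 5 min, 30 min, 1 h or 2 h post-injection. Organs were weighed and gamma-counted with injectate standards. Data are %ID/g, mean ± SD, n = 4.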

[3] = test system: Blood; test: Biodistribution in C57BL/6N mouse blood at 50 uCi/110 uL, iv after 1 hr; type: ADME, organism-based; conditions: in vivo
In short: (§2)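 Untreated (control) male C57BL/6N mice aged 6-8 weeks. HPLC-purified tracer, ~50 μCi in 10% ethanol/saline, given i.v. via the tail vein. Mice were sacrificed at 5 min, 30 min, 1 h and 2 h post-injection. Tissues were removed, weighed and gamma-counted against diluted injectate standards. Data are %ID/g, mean ± SD, n = 4.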

[4] = test system: Lung; test: Biodistribution in LPS treated C57BL/6N mouse lung at 50 uCi/110 uL, iv administered 6 hrs […] LPS challenge measured after 30 mins post drug dose; type: ADME, organism-based; conditions: in vivo, 0.5 h
In short: (§3)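 Male C57BL/6N mice, 6-8 weeks; LPS (E. coli O127:B8) in PBS, 10 mg/kg i.v., given 6 h before tracer. HPLC-purified [18F]tracer ~50 μCi in 10% ethanol/saline i.v. via tail vein. Killed at 5 min, 30 min, 1 h or 2 h; tissues weighed and gamma-counted against diluted injectate standards. Reported as %ID/g, mean ± SD, n = 4.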

[5] = test system: Lung; test: Biodistribution in C57BL/6N mouse lung at 50 uCi/110 uL, iv after 30 mins; type: ADME, organism-based; conditions: in vivo, 0.5 h; in short: as §2
[6] = test system: Lung; test: Biodistribution in C57BL/6N mouse lung at 50 uCi/110 uL, iv after 1 hr; type: ADME, organism-based; conditions: in vivo; in short: as §2
[7] = test system: Liver; test: Biodistribution in C57BL/6N mouse liver at 50 uCi/110 uL, iv after 5 mins; type: ADME, organism-based; conditions: in vivo; in short: as §2
[8] = test system: Bone; test: Biodistribution in LPS treated C57BL/6N mouse bone at 50 uCi/110 uL, iv administered 6 hrs […] LPS challenge measured after 2 hrs post drug dose; type: ADME, organism-based, Bone element; conditions: in vivo; in short: as §1
[9] = test system: Liver; test: Biodistribution in LPS treated C57BL/6N mouse liver at 50 uCi/110 uL, iv administered 6 hrs […] LPS challenge measured after 1 hr post drug dose; type: ADME, organism-based; conditions: in vivo; in short: as §3
[10] = test system: Liver; test: Biodistribution in LPS treated C57BL/6N mouse liver at 50 uCi/110 uL, iv administered 6 hrs […] LPS challenge measured after 2 hrs post drug dose; type: ADME, organism-based; conditions: in vivo; in short: as §3
[11] = test system: Kidney; test: Biodistribution in LPS treated C57BL/6N mouse kidney at 50 uCi/[…], iv administered […] measured after 5 mins post drug dose; type: ADME, organism-based; conditions: in vivo; in short: as §3
[12] = test system: Kidney; test: Biodistribution in C57BL/6N mouse kidney at 50 uCi/110 uL, iv after 5 mins; type: ADME, organism-based; conditions: in vivo; in short: as §2
[13] = test system: Kidney; test: Biodistribution in LPS treated C57BL/6N mouse kidney at 50 uCi/110 uL, iv administered 6 hrs […] LPS challenge measured after 30 mins post drug dose; type: ADME, organism-based; conditions: in vivo, 0.5 h; in short: as §3
[14] = test system: Kidney; test: Biodistribution in C57BL/6N mouse kidney at 50 uCi/110 uL, iv after 30 mins; type: ADME, organism-based; conditions: in vivo, 0.5 h; in short: as §2
[15] = test system: Kidney; test: Biodistribution in LPS treated C57BL/6N mouse kidney at 50 uCi/110 uL, iv administered 6 hrs […] LPS challenge measured after 2 hrs post drug dose; type: ADME, organism-based; conditions: in vivo; in short: as §3
[16] = test system: Kidney; test: Biodistribution in C57BL/6N mouse kidney at 50 uCi/110 uL, iv after 2 hrs; type: ADME, organism-based; conditions: in vivo; in short: as §2
[17] = test system: Muscle tissue; test: Biodistribution in LPS treated C57BL/6N mouse muscle at 50 uCi/110 uL, iv administered 6 hrs […] LPS challenge measured after 5 mins post drug dose; type: ADME, organism-based; conditions: in vivo; in short: as §3
[18] = test system: Blood; test: Biodistribution in C57BL/6N mouse blood at 50 uCi/110 uL, iv after 5 mins; type: ADME, organism-based; conditions: in vivo; in short: as §2
[19] = test system: Mus musculus; test: Biodistribution in LPS treated C57BL/6N mouse at 5 uCi, iv co-administered with nonselective NOS inhibitor 2-amino-4-methylpyridine measured after 1 hr; type: ADME, organism-based; conditions: in vivo
[20] = test system: Muscle tissue; test: Biodistribution in C57BL/6N mouse muscle at 50 uCi/110 uL, iv after 30 mins; type: ADME, organism-based; conditions: in vivo, 0.5 h; in short: as §2
[21] = test system: Muscle tissue; test: Biodistribution in LPS treated C57BL/6N mouse muscle at 50 uCi/110 uL, iv administered 6 hrs […] LPS challenge measured after 1 hr post drug dose; type: ADME, organism-based; conditions: in vivo; in short: as §3
[22] = test system: Muscle tissue; test: Biodistribution in C57BL/6N mouse muscle at 50 uCi/110 uL, iv after 1 hr; type: ADME, organism-based; conditions: in vivo; in short: as §2
[23] = test system: Muscle tissue; test: Biodistribution in C57BL/6N mouse muscle at 50 uCi/110 uL, iv after 2 hrs; type: ADME, organism-based; conditions: in vivo; in short: as §2
[24] = test system: Heart; test: Biodistribution in LPS treated C57BL/6N mouse heart at 50 uCi/110 uL, iv administered 6 hrs […] LPS challenge measured after 5 mins post drug dose; type: ADME, organism-based; conditions: in vivo; in short: as §1
[25] = test system: Heart; test: Biodistribution in C57BL/6N mouse heart at 50 uCi/110 uL, iv after 5 mins; type: ADME, organism-based; conditions: in vivo; in short: as §2
[26] = test system: Heart; test: Biodistribution in C57BL/6N mouse heart at 50 uCi/110 uL, iv after 30 mins; type: ADME, organism-based; conditions: in vivo, 0.5 h; in short: as §2
[27] = test system: Heart; test: Biodistribution in LPS treated C57BL/6N mouse heart at 50 uCi/110 uL, iv administered 6 hrs […] LPS challenge measured after 1 hr post drug dose; type: ADME, organism-based; conditions: in vivo; in short: as §1
[28] = test system: Heart; test: Biodistribution in C57BL/6N mouse heart at 50 uCi/110 uL, iv after 1 hr; type: ADME, organism-based; conditions: in vivo; in short: as §2
[29] = test system: Heart; test: Biodistribution in C57BL/6N mouse heart at 50 uCi/110 uL, iv after 2 hrs; type: ADME, organism-based; conditions: in vivo; in short: as §2
[30] = test system: Brain; test: Biodistribution in LPS treated C57BL/6N mouse brain at 50 uCi/110 uL, iv administered 6 hrs […] LPS challenge measured after 30 mins post drug dose; type: ADME, organism-based; conditions: in vivo, 0.5 h; in short: as §1
[31] = test system: Brain; test: Biodistribution in C57BL/6N mouse brain at 50 uCi/110 uL, iv after 30 mins; type: ADME, organism-based; conditions: in vivo, 0.5 h; in short: as §2
[32] = test system: Brain; test: Biodistribution in LPS treated C57BL/6N mouse brain at 50 uCi/110 uL, iv administered 6 hrs […] LPS challenge measured after 1 hr post drug dose; type: ADME, organism-based; conditions: in vivo; in short: as §1
[33] = test system: Bone; test: Biodistribution in LPS treated C57BL/6N mouse bone at 50 uCi/110 uL, iv administered 6 hrs […] LPS challenge measured after 30 mins post drug dose; type: ADME, organism-based, Bone element; conditions: in vivo, 0.5 h; in short: as §1
[34] = test system: Bone; test: Biodistribution in C57BL/6N mouse bone at 50 uCi/110 uL, iv after 30 mins; type: ADME, organism-based, Bone element; conditions: in vivo, 0.5 h; in short: as §2
[35] = test system: Bone; test: Biodistribution in LPS treated C57BL/6N mouse bone at 50 uCi/110 uL, iv administered 6 hrs before LPS challenge measured after 1 hr post drug dose; type: ADME, organism-based, Bone element; conditions: in vivo, in the assay text read “6 hrs after LPS challenge” for “6 hrs before LPS challenge”; in short: as §1

remaining at 5 min [1]: 40.3%
Drug uptake [2]: 0.86 % ID/g
Drug uptake [3]: 0.31 % ID/g
Drug uptake [4]: 1.84 % ID/g
Drug uptake [5]: 1.14 % ID/g
Drug uptake [6]: 0.31 % ID/g
Drug uptake [7]: 33.2 % ID/g
Drug uptake [8]: 3.77 % ID/g
Drug uptake [9]: 2.63 % ID/g
Drug uptake [10]: 0.42 % ID/g
Drug uptake [11]: 26.7 % ID/g
Drug uptake [12]: 20.6 % ID/g
Drug uptake [13]: 10.9 % ID/g
Drug uptake [14]: 7.3 % ID/g
Drug uptake [15]: 0.91 % ID/g
Drug uptake [16]: 0.8 % ID/g
Drug uptake [17]: 1.64 % ID/g
Drug uptake [18]: 2.37 % ID/g
Activity [19]: Not Active
Drug uptake [20]: 0.71 % ID/g
Drug uptake [21]: 0.78 % ID/g
Drug uptake [22]: 0.27 % ID/g
Drug uptake [23]: 0.34 % ID/g
Drug uptake [24]: 2.03 % ID/g
Drug uptake [25]: 1.5 % ID/g
Drug uptake [26]: 0.6 % ID/g
Drug uptake [27]: 0.41 % ID/g
Drug uptake [28]: 0.19 % ID/g
Drug uptake [29]: 0.08 % ID/g
Drug uptake [30]: 0.52 % ID/g
Drug uptake [31]: 0.28 % ID/g
Drug uptake [32]: 0.19 % ID/g
Drug uptake [33]: 3.7 % ID/g
Drug uptake [34]: 2.26 % ID/g
Drug uptake [35]: 4.3 % ID/g
SMILES: Cc1cc(N)nc(CC(C)[18F])c1 (stereo not given)
